The record followed here is ChEMBL document CHEMBL4477258, “Ca-asp bound X-ray structure and inhibition of Bacillus anthracis dihydroorotase (DHOase)” (Bioorg Med Chem, 2016).

Experiment [1] has as its target T1, Dihydroorotase (Bacillus anthracis) (UniProt Q81WF0).
T1 sequence (whole entry): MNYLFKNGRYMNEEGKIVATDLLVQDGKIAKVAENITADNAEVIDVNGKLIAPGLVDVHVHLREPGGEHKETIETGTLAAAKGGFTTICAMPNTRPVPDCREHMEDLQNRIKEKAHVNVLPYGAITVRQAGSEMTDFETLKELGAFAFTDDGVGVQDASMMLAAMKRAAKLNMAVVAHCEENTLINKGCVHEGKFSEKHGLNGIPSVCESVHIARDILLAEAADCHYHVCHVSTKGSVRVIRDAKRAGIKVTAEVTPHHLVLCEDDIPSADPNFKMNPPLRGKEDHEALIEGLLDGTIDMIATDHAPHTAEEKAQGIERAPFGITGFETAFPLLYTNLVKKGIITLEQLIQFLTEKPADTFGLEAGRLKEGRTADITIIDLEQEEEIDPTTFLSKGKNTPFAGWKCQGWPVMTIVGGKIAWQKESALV
The experiment in a line: (§1) Binding affinity to Bacillus anthracis Sterne His-tagged DHOase expressed in Escherichia coli BL21(DE3) Gold cells in presence of N-carbamyl-L-aspartate by surface plasmon resonance analysis. To be noted: Bacillus anthracis str. Sterne. Put shortly:
(§2)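 His-tag-cleaved DHOase immobilized on a CM5 chip, with a blank reference channel. Compounds run at 0–200 μM (2-fold dilutions) at 25 °C, 10 μL/min, in PBS-P with 2% DMSO, 0.5 mM TCEP and 1 mM Ca-asp. KD taken from steady-state affinity fit. SD from three independent experiments.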
(In general: SPR reads the build-up and loss of mass on a sensor chip optically.)

The target in experiment [2] is T2, Dihydroorotase (Bacillus anthracis, UniProt Q81WF0).
T2 sequence (Q81WF0 whole entry): T1 sequence (whole entry)
Description: Binding affinity to Bacillus anthracis Sterne His-tagged DHOase expressed in Escherichia coli BL21(DE3) Gold cells by surface plasmon resonance analysis. Set-up: species or system Bacillus anthracis str. Sterne. Put shortly:
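His-tag-cleaved DHOase amine-coupled to a CM5 chip at pH 4.5. Ethanolamine-blocked channel used as reference. Compounds run at 0–200 μM (2-fold dilutions) in PBS-P with 2% DMSO and 0.5 mM TCEP, at 10 μL/min and 25 °C. KD taken from steady-state affinity fit of equilibrium response. SD from three independent experiments.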

For experiment [3], the target named is T1, Dihydroorotase (Bacillus anthracis). The experiment in a line: Inhibition of Bacillus anthracis Sterne His-tagged DHOase expressed in Escherichia coli BL21(DE3) Gold cells using DHO as substrate assessed as enzyme activity at 25 or 400 uM preincubated for 10 mins followed by substrate addition measured after 30 mins by DAMO-TSC reagent based colorimetric assay relative to control. Set-up: scale not given: the % may be the effect or the level left. To be noted: Bacillus anthracis str. Sterne. Put shortly: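 Reverse reaction run in duplicate. Fragments at 400 μM or compounds at 25 μM final, 10 min at room temperature. 10 μL of 320 μM DHO added, 30 min reaction, quenched with acidic DAMO-TSC. Colour developed 16 h in the dark, A540 read.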

Experiment [4] shares this target. Description: Binding affinity to Bacillus anthracis Sterne His-tagged DHOase expressed in Escherichia coli BL21(DE3) Gold cells assessed as change in melting temperature at 400 uM incubated for 10 mins by SYPRO orange dye based fluorescence thermal shift assay. To be noted: Bacillus anthracis str. Sterne. Put shortly:
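Histidine-tagged DHOase at 5 μM final in 50 mM MES pH 6.5, 0.01% CHAPS, 150 mM NaCl, 2 mM TCEP. Fragment added at 400 μM final and incubated 10 min at room temperature, then SYPRO Orange at 10X diluted from 5000X stock. Heated 25 to 95 °C at […], fluorescence read at ex/em 470/623 nm. Tm shift >2 °C scored as a hit.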

The target in experiment [5] is T2, Dihydroorotase. The description is as §1. Set-up: species or system Bacillus anthracis str. Sterne. A digest of the protocol:
as §2

Structures are written as SMILES. Calls of active or inactive are those of the source. The calls are words filed in the database; no cut-off is given here. Some results are limits rather than exact numbers.

A word on the Kd: it is the concentration at which binding is half-saturated. What is called ΔTm is the change in melting temperature against a reference sample.

Regarding `Cn1ccc2c(CO)cccc21`, in experiment [1], the result was Active. Also, the Kd in experiment [2] (read-out: Kd) lay within 67 to 334 µM. Besides, the Activity in experiment [3] was under 50%. For the same compound, the shift in melting temperature (ΔTm) in experiment [4] was over 2 °C.
For the compound `CCC(=O)Nc1ccc(OC)cc1OC`, the Kd in experiment [5] (read-out: Kd) and in experiment [2] (read-out: Kd) was 170 µM in each case. In experiment [3], the Activity is under 50%. In addition, the ΔTm in experiment [4] was over 2 °C.
`COc1ccc2[nH]c3c(c2c1)CCNC3`: the results for the Kd in experiment [5] (read-out: Kd) and in experiment [2] (read-out: Kd) were 675 µM and 588 µM, respectively.
For the compound `CSC1(NC#N)NCCc2c1[nH]c1ccc(F)cc21` (stereo not drawn), the Kd in experiment [5] (read-out: Kd) is over 1000 µM. In addition, the Activity in experiment [3] was under 50%. For the same compound, in experiment [4], the ΔTm was over 2 °C.
Consider `CCS(=O)(=O)N(C)c1ccc(C(=O)N2CCCC2)cc1`, for which the outcome in experiment [1] was Active. In addition, the Kd in experiment [2] (read-out: Kd) is 67 to 334 µM. Besides, the Activity in experiment [3] was under 50%. The ΔTm in experiment [4] was over 2 °C.
Turning to `Cc1ccc2[nH]c3c(c2c1)CCNC3`, the Kd result in experiment [5] and in experiment [2] was “Not Active” in each case.
For `CCC(=O)Nc1cc(OC)cc(OC)c1`, the Kd was 281 µM in experiment [5] (read-out: Kd) and 157 µM in experiment [2] (read-out: Kd). In experiment [3], the Activity was under 50%. In addition, the shift in melting temperature (ΔTm) in experiment [4] was over 2 °C.
Take `CCC1NCCn2cccc21` (stereo not drawn): the result in experiment [1] was Active. Also, the Kd in experiment [2] (read-out: Kd) was 67 to 334 µM. Besides, the Activity in experiment [3] is under 50%. Moreover, the ΔTm in experiment [4] is over 2 °C.
Take `COc1ccc2[nH]c(CN)cc2c1`: the Kd entry in experiment [2] was “Not Active”.
With `COc1ccc2[nH]c3c(c2c1)CCNC31CCOCC1`, the Kd in experiment [5] (read-out: Kd) was found to be 314 µM; in experiment [2] (read-out: Kd) it was 380 µM. In experiment [3], the Activity was under 50%. In addition, the ΔTm in experiment [4] was over 2 °C.
With `COc1ccc2[nH]c3c(c2c1)CCNC3(NC#N)SC` (stereo not drawn), the Kd in experiment [5] (read-out: Kd) is 144 µM; in experiment [2] (read-out: Kd), 21 to 119 µM.
On to `COc1ccc2[nH]c3c(c2c1)CN(C(C)=O)CC3`, for which the Kd in experiment [5] (read-out: Kd) stood at 215 µM; in experiment [2] (read-out: Kd) it was 205 µM. Moreover, the Activity in experiment [3] was under 50%. In addition, the thermal shift (ΔTm) in experiment [4] is over 2 °C.
